Several values for one entry are separate records, joined by “and”; a condition that tells them apart may be missing. Equal entries are not always repeated. Activity calls are given as the source filed them.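 How the source made its calls, unless noted: active means viability at or under a set limit in both replicates, limit being median viability minus 3 SD (cut at about 48% in these data, passing the limit was not always enough); inconclusive means at or under the limit in just one replicate; inactive means at or above the limit in both replicates.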
What was measured:
[1] = reducers of endogenous Her2 protein level, primary screen, SKBR3 breast tumor cells, AlphaScreen, ATP viability (AID 461;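 active means Her2 level under about 52% in both replicate screens, with viability over 70% of control, limit read from the data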;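 on Her2 level: lower value means less Her2 protein in the cells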;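 on viability: percent of carrier control wells set as 100% viability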); settings: 18-24 h, measured here: SKBR3 viability, ATP luminescence, at 10 µM
[2] = target: Receptor tyrosine-protein kinase erbB-2 (Homo sapiens) (UniProt P04626); assay: as above; settings: 18-24 h, at 10 µM, stronger effect = lower value
[3] = SK-BR-3 cell growth inhibitors, pilot screen, 24 h, human (AID 572;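 active means viability at or below 10% of carrier control in both of two separate runs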;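 further: compound exposure lasted between 18 and 24 h rather than exactly 24 h; 100% = carrier-treated control wells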); settings: SK-BR-3 viability, CellTiter-Glo luminescence, at 10 µM, stronger effect = lower value
[4] = HUVEC growth inhibition – cell-based, human, primary screen (AID 575;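 active means viability at or below 30% in both replicate assays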;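 further: 100% = median of untreated cell wells with 0.1% DMSO on each plate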); settings: HUVEC proliferation, CellTiter-Glo luminescence, 72 h; at 10 µM; stronger effect = lower value
Summary of the method: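 Assay system: primary human umbilical vein endothelial cells / Buffer or medium: endothelial basal medium with 2% FBS plus growth supplements / Compound dosing: one dose, 10 µM final, 0.1% DMSO / Timing: 72 h treatment at 37 °C / Signal: CTG luminescence / Benchmarks: 32 DMSO-only cell-control wells (high), 32 MePR drug-control wells (low) per plate / Plate: collagen-coated 384-well format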

[5] = growth inhibitors of H69AR lung tumor, primary screen, human, duplicate replicates (AID 580); settings: H69AR lung tumor cells viability, ATP luminescence, 72 h; at 10 µM; stronger effect = lower value;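 further: 100% = mean luminescence of untreated wells and 0% = no signal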
[6] = reversal of MRP1-mediated doxorubicin resistance, pilot screen, H69AR cells, doxorubicin co-treatment (AID 601;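 active means viability loss from added drug above about 55%, and viability with drug at most 40%, in both replicates, limit read from the data, passing the limit was not always enough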); settings: CellTiter-Glo, 72 h, at 10 µM; for differential viability (reversal): stronger effect = higher value
[7] = 384-well plate pilot, post-Golgi transport modulator project, inhibition of yeast transport mutant growth (AID 636; in the data active means inhibition above about 31%); settings: absorbance 615 nm, about 18 h, stronger effect = higher value
[8] = growth suppression of yeast trafficking mutant, preliminary HTS, modulators of trafficking downstream of Golgi apparatus project, 1536-format plate, OD 615 nm (AID 637; in the data active means inhibition above about 30%); settings: yeast transport mutant growth, absorbance 615 nm, 18 h; stronger effect = higher value
[9] = H69AR cells + 2 uM doxorubicin, measured here: viability with 2 uM doxorubicin, stronger effect = lower value
[10] = H69AR cells, compound alone cytotoxicity

Sequence of Receptor tyrosine-protein kinase erbB-2 (Homo sapiens) (P04626 whole entry, looked up): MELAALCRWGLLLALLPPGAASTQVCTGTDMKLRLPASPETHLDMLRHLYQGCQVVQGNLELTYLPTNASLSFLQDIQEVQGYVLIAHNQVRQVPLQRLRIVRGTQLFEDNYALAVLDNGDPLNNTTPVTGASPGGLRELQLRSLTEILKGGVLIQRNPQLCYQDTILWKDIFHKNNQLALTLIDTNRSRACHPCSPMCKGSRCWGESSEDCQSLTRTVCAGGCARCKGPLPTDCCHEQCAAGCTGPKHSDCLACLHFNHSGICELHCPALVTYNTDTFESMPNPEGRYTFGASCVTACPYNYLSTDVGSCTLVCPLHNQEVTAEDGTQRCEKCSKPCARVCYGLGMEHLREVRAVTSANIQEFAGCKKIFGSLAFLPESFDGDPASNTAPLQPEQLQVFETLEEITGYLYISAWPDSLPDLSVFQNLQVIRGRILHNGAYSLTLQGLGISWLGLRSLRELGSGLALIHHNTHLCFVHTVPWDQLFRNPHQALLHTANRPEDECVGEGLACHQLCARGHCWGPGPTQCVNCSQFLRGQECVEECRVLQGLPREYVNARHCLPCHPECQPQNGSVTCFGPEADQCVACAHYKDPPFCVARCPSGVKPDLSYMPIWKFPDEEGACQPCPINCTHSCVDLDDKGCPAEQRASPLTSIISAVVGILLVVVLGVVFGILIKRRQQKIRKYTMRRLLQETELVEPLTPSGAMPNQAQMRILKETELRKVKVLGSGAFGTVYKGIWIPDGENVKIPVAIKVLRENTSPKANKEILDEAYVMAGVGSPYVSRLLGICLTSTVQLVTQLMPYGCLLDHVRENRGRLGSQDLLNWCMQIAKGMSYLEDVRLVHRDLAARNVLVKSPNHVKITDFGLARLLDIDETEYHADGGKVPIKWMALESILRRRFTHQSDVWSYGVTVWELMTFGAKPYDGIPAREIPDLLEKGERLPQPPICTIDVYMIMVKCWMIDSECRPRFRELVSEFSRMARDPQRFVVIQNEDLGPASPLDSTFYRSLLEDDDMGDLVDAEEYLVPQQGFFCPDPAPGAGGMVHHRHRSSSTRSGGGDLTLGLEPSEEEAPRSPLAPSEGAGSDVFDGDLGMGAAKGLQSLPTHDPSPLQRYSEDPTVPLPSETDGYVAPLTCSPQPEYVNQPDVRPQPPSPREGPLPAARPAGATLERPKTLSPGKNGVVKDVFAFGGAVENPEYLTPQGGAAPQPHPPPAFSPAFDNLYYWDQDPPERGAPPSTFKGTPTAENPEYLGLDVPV

SMILES | viability [1] [%] | Her2 level [2] | viability [3] | viability [4] | viability [5] | differential viability (reversal) ([6]; H69AR cells + 2 uM doxorubicin) | viability [6, 9] | viability [6, 10] | inhibition [7] | inhibition [8]
C=CCn1c(SCC(=O)Nc2ccccc2OC)nnc1-c1ccco1 | 95 | 89.5% (inactive) | 95% (inactive) | 95.2% (inactive) | 67.7% (inactive) | -16.8% (inactive) | 84.5% | 67.7% | -4.67% (inactive) | 2.9% (inactive)
COc1cccc(-c2nc(CSCC(=O)N3CCc4ccccc43)c(C)o2)c1 | 82.5 | 162% (inactive) | 82.5% (inactive) | 82.1% (inactive) | 87.1% (inactive) | -10.1% (inactive) | 97.1% | 87.1% | 2.63% (inactive) | -8.67% (inactive)
CC(=O)Nc1ccc(S(=O)(=O)Nc2nc3ccccc3nc2N2CCCC2)cc1 | 99.5 | 98% (inactive) | 99.5% (inactive) | 93.7% (inactive) | 92.3% (inactive) | -8.08% (inactive) | 100% | 92.3% | -7.87% (inactive) | 3.61% (inactive)
Cc1c(NC(=O)C(C)OC(=O)COc2cccc3c2OC(C)(C)C3)c(=O)n(-c2ccccc2)n1C (stereo not given) | 112 | 106% (inactive) | 112% (inactive) | 124% (inactive) | 92% (inactive) | -1.3% (inactive) | 93.3% | 92% | -4.47% (inactive) | 17.2% (inactive)
CCOC(=O)c1ccc(Oc2nc(SC)nc(N(C)C)n2)cc1 | 73.5 | 100% (inactive) | 73.5% (inactive) | 85% (inactive) | 107% (inactive) | 2.66% (inactive) | 105% | 107% | -1.54% (inactive) | -8.17% (inactive)
O=C(CCN1C(=O)COc2ccccc21)NCCN1CCN(c2cccc(Cl)c2)CC1 | 94.5 | 84% (inactive) | 94.5% (inactive) | 90.9% (inactive) | 83.8% (inactive) | -11.3% (inactive) | 95.1% | 83.8% | -1.04% (inactive) | -3.33% (inactive)
Cc1cc(C)n2cc(CSCc3ccco3)nc2n1 | 97 | 83% (inactive) | 97% (inactive) | 113% (inactive) | 95.2% (inactive) | 8.73% (inactive) | 86.4% | 95.2% | -7.16% (inactive) | 0.83% (inactive)
COCCn1c(C)cc(C(=O)COC(=O)CCN2C(=O)c3ccccc3C2=O)c1C | 94.5 | 98.5% (inactive) | 94.5% (inactive) | 97.9% (inactive) | 96.6% (inactive) | 5.55% (inactive) | 91.1% | 96.6% | -5.33% (inactive) | 0.65% (inactive)
CCCC1CC(C)(C(=O)Cn2[nH]c(=O)ccc2=O)OC1=O (stereo not given) | 84 | 95.5% (inactive) | 84% (inactive) | 105% (inactive) | 91.8% (inactive) | -3.6% (inactive) | 95.4% | 91.8% | -4% (inactive) | 5.08% (inactive)
O=C1CCC(=O)N1OCCCOc1ccc(Br)cc1Cl | 106 | 98.5% (inactive) | 106% (inactive) | 90% (inactive) | 93.5% (inactive) | -2.35% (inactive) | 95.9% | 93.5% | 0.13% (inactive) | 2.22% (inactive)
COc1ccc(NC(=O)CSc2nnc(-c3ccccc3C)n2C)cc1 | 96.5 | 108% (inactive) | 96.5% (inactive) | 113% (inactive) | 100% (inactive) | 13.8% (inactive) | 86.4% | 100% | -4.55% (inactive) | -5.17% (inactive)
COc1ccc(-c2cn3c(C)c(C(=O)Nc4cc(NC(C)=O)ccc4OC)sc3n2)cc1 | 92 | 79.5% (inactive) | 92% (inactive) | 71.5% (inactive) | 20.2% (active) | -42.9% (inactive) | 63.1% | 20.2% | -5.73% (inactive) | -2.13% (inactive)
CC(C)COC(=O)NCC12C=CC(O1)C1C(=O)N(c3ccc(Cl)cc3)C(=O)C12 (stereo not given) | 96 | 99.5% (inactive) | 96% (inactive) | 116% (inactive) | 89.9% (inactive) | -2.55% (inactive) | 92.5% | 89.9% | -6.16% (inactive) | -7.3% (inactive)
Nc1ccc(C(=O)O)c(O)c1 | 100 | 113% (inactive) | 100% (inactive) and 130% (inactive) | 105% (inactive) and 87.5% (inactive) | 78.2% (inactive) and 90.7% (inactive) | -28.9% (inactive) and 6.59% (inactive) | 107% and 84.1% | 78.2% and 90.7% | -1.82% (inactive) | 15.8% (inactive)
Cc1c(NC(=O)CN2c3cccc4cccc(c34)S2(=O)=O)c(=O)n(-c2ccccc2)n1C | 122 | 93% (inactive) | 122% (inactive) | 82.6% (inactive) | 102% (inactive) | 19.1% (inactive) | 82.5% | 102% | -4.27% (inactive) | 7.9% (inactive)
Cc1csc2nc3ccccc3c(=O)n12 | 100 | 91% (inactive) | 100% (inactive) | 103% (inactive) | 94.7% (inactive) | 1.49% (inactive) | 93.2% | 94.7% | -1.84% (inactive) | 1.31% (inactive)
CNC(=O)CSc1nnc(-c2ccc(S(=O)(=O)N3CCCC3)cc2)n1-c1cccc(C)c1C | 79.5 | 78.5% (inactive) | 79.5% (inactive) | 86.4% (inactive) | 88.9% (inactive) | 11.7% (inactive) | 77.2% | 88.9% | -4.86% (inactive) | -1.15% (inactive)
Cc1nc(Nc2nc(=O)c3ccccc3n2C)nc2c(C)cccc12 | 122 | 98% (inactive) | 122% (inactive) | 89.5% (inactive) | 86.1% (inactive) | -12.9% (inactive) | 99% | 86.1% | -2.89% (inactive) | 2.54% (inactive)
Cc1ccc(-c2nc(=S)c3c(n2Cc2ccco2)CCCC3)cc1 | 79 | 79% (inactive) | 79% (inactive) | 86.9% (inactive) | 10.3% (active) | -0.31% (inactive) | 10.6% | 10.3% | -1.47% (inactive) | -5.32% (inactive)
CCC1(C)Cc2c(C#N)c(N)n(N)c(=S)c2CO1 (stereo not given) | 102 | 97.5% (inactive) | 102% (inactive) | 85.1% (inactive) | 81.7% (inactive) | -7.55% (inactive) | 89.3% | 81.7% | 0.91% (inactive) | -2.13% (inactive)
Cc1nn(C)c(C)c1CN(C)C(=O)c1cc2nc(-c3ccco3)cc(C(F)(F)F)n2n1 | 77 | 94.5% (inactive) | 77% (inactive) | 109% (inactive) | 86.6% (inactive) | 0.655% (inactive) | 85.9% | 86.6% | 1.67% (inactive) | -9.33% (inactive)
CCn1c(SCC(=O)NCc2ccco2)nc2c(c1=O)SC(C)C2 (stereo not given) | 95 | 91% (inactive) | 95% (inactive) | 103% (inactive) | 91.3% (inactive) | -0.41% (inactive) | 91.7% | 91.3% | -4.4% (inactive) | -0.98% (inactive)
CCCn1c(C)nc2c(c1=O)c1nc3ccccc3nc1n2CCc1ccccc1 | 98 | 103% (inactive) | 98% (inactive) | 102% (inactive) | 88.5% (inactive) | -3.46% (inactive) | 91.9% | 88.5% | -4.42% (inactive) | 0.5% (inactive)
Cc1cccc(-c2cc3nc4c(c(N5CCOCC5)n3n2)CCCC4)c1 | 93 | 70% (inactive) | 93% (inactive) | 71.7% (inactive) | 76% (inactive) | -2.37% (inactive) | 78.4% | 76% | -6.76% (inactive) | 2.95% (inactive)
Nc1nc2ccccc2n1C(=O)CCc1ccccc1 | 102 | 83.5% (inactive) | 102% (inactive) | 44.8% (inactive) | 48.4% (active) | -27.6% (inactive) | 76.1% | 48.4% | -2.11% (inactive) | -2.67% (inactive)
COc1ccc(C(=O)OC(COc2ccccc2)Cn2ccnc2)cc1 (stereo not given) | 83 | 97% (inactive) | 83% (inactive) | 79.6% (inactive) | 94.7% (inactive) | 9.57% (inactive) | 85.1% | 94.7% | 100% (active) | 95.5% (active)
CCN(CC)S(=O)(=O)c1ccc2c(c1)c(=O)c(C(=O)NCCOC)cn2C | 88.5 | 99.5% (inactive) | 88.5% (inactive) | 101% (inactive) | 83.1% (inactive) | -12.5% (inactive) | 95.6% | 83.1% | -5.95% (inactive) | -5.5% (inactive)
CC(C)CCn1c(N)c(S(=O)(=O)c2cccs2)c2nc3ccccc3nc21 | 171 | 43% (active) | 171% (inactive) | 49.8% (inactive) | 42.9% (active) | -14.9% (inactive) | 57.7% | 42.9% | -3.95% (inactive) | -3.17% (inactive)
C=CCn1c(-c2ccc(OC)cc2)nc2ccccc21 | 118 | 99.5% (inactive) | 118% (inactive) | 110% (inactive) | 95.5% (inactive) | 4.69% (inactive) | 90.8% | 95.5% | -4.27% (inactive) | 3.71% (inactive)

From PubChem BioAssay
